Screening data as filed in PubChem.
Only some compounds are listed: those with a hit (about 6.1% of all), similar ones and a draw of the others.
Measles CPE: protection of cells from measles virus | Measles virus-infected cells, CPE protection, absorbance | protection (pct of control), % at 4 µM | 140,000 compounds, 1.5% hits; in the data active means protection mostly above about 24%, no sharp cut-off; inactive means mostly below about 26%
WT yeast gro inh: growth inhibition of WT yeast, mitochondrial fusion screen | 190,000 compounds, 2.1% hits | inhibition, % at 10 µM | mitochondrial fusion phenotypic screen, WT strain; in the data active means inhibition above about 58%; tested in S. cerevisiae
BB579 growth dn: reduces growth of yeast BB579 in restrictive medium; inhibition, % at 10 µM; AID 804; 140,000 compounds, 0.51% hits; S. cerevisiae BB579 growth, OD615, 48 h;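 active means inhibition above a set limit, 3 SD over the mean compound inhibition, cut at about 44% in these data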
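Material: Saccharomyces cerevisiae DeaD strain BB579, replicative lifespan model yeast; buffer or medium: CSMM-D restrictive synthetic medium containing dextrose (glucose); compound: 10 µM single dose, DMSO 0.25%; timing: 48 h compound exposure at 30 °C after 4 h preincubation; signal: turbidity as optical density at 615 nm; benchmarks: positive control amphotericin B 10 µg/mL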
hDAT+cocaine: modulates human dopamine transporter uptake under cocaine; Q01959; LLC-PK1 hDAT cells, [14C]-dopamine uptake with cocaine IC80; actives deviate in either direction; B-score at 10 µM; 110,000 compounds, 1.3% hits;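 active means Z score or B-score, a plate-position-corrected score, falls beyond the plate's 99.7% confidence bounds, in either direction; inactive means both scores lie inside the 99.7% bounds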
Target sequence (Q01959 whole entry, looked up): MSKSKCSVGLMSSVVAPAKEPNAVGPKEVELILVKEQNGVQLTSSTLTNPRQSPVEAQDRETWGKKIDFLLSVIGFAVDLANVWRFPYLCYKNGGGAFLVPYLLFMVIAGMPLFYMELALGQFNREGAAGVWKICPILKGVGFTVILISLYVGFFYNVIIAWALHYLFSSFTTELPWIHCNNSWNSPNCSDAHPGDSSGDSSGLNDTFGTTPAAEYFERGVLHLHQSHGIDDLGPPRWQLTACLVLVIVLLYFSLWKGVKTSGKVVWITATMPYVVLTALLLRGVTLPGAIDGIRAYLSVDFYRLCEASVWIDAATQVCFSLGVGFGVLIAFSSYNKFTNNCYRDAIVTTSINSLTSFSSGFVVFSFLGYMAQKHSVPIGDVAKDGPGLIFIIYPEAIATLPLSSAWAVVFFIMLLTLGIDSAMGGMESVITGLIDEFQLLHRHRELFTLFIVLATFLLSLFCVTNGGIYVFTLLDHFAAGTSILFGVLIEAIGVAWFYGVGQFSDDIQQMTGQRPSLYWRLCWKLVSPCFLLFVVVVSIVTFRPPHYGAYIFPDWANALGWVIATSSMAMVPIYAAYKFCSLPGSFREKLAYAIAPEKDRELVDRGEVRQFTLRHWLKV
RAM network inh: blocks the yeast RAM network; 190,000 compounds, 1.8% hits; inhibition, % at 50 µM; S. cerevisiae dse1pr::URA3 reporter, 5-FOA growth OD615, 2 d; analog-sensitive cbk1-as2 kinase mutant strain; AID 868;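 active means inhibition above a set limit, 3 SD over mean compound inhibition, cut at about 8.4% in these data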;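 further: inhibition rescues growth on 5-FOA so higher OD means more RAM inhibition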
Yeast life ext: extends the lifespan of yeast; S. cerevisiae growth with nicotinamide, OD615; deaD strain in restrictive glucose medium; inhibition of the nicotinamide effect, % at 10 µM; 130,000 compounds, 0.68% hits;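 active means inhibition above a set limit, placed 3 SD over the median of all compounds, cut at about 26% in these data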
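assay system = DeaD-strain S. cerevisiae | buffer or medium = restrictive glucose medium | reagent = 1.5 mM nicotinamide | compound = 10 µM single point, 0.25% DMSO | incubation = 48 h compound exposure at 30 °C, humidified | signal = OD615 measurement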
Numbers stand for hits; n = inactive; x = not tested or not shown.

SMILES	Measles CPE	WT yeast gro inh	BB579 growth dn	hDAT+cocaine	RAM network inh	Yeast life ext
CC1(C)CCN(Cc2ccccc2)C1CC#N (stereo unspecified)	n	n	n	n	n	n
COc1ccc(CC(=O)NNC(=O)c2cccs2)cc1	n	n	n	x	n	n
CC(C)CNC(=O)CN(C)S(=O)(=O)c1ccc(F)cc1	n	n	n	x	n	n
CN(c1cccc(NC(=O)CN(c2ccc(Cl)c(Cl)c2)S(=O)(=O)c2ccccc2)c1)S(C)(=O)=O	n	n	n	x	9.7	28.6
CCOC(=O)c1sc(NC(=O)CSc2nnnn2-c2ccccc2)nc1C	x	n	n	n	n	n
COc1ccc(CN(C(=O)CSc2nnc(-c3ccccc3C)o2)c2ccc(F)cc2)cc1	n	n	n	n	11	x
COC(=O)c1nn(-c2ccccc2)c(Cl)c1/C=N/OCc1ccc(C)cc1	n	n	n	1.6	10	n
COCCCn1c(SCC(=O)Nc2nnc(C)s2)nnc1-c1ccoc1C	n	n	n	n	n	60
CCN(CC)CCN(C)C1CCC(c2ccccc2)CC1 (stereo unspecified)	n	n	n	x	n	n
Cc1cc(C)c2nc(N3CCC(C(=O)NCCCN4CC(C)CC(C)C4)CC3)sc2c1 (stereo unspecified)	x	69	x	x	n	x
COc1ccccc1CNC(=O)C(=O)NCC1OCCN1C(=O)c1cccs1 (stereo unspecified)	n	n	n	x	n	n
CCOc1ccc(NC(=O)C2(c3ccc(OC)c(OC)c3)CCCC2)cc1	n	n	n	x	n	n
O=C(NCc1ccco1)c1cc(-c2ccc(F)cc2)on1	n	n	n	n	n	n
Cn1ncc2c(N3CCN(c4ccc(Cl)c(Cl)c4)CC3)ncnc21	x	n	x	x	n	x
CCCCn1c(SCC(=O)Nc2nccs2)nc2ccccc2c1=O	n	n	n	n	n	n
COc1cc(-c2nc(-c3ccccc3)c(-c3ccc(F)cc3)[nH]2)cc2c1OCO2	n	n	n	x	n	n
CCOC(=O)N1CCN(C(=O)CN(c2ccc(OCc3ccccc3)cc2)S(C)(=O)=O)CC1	27.7	n	n	n	n	n
CC1CCC(C(C)C)C(OCC(O)CNC(C)(C)C)C1 (stereo unspecified)	x	n	x	x	n	x
CCCCCCNCc1c(F)cccc1Cl	57	n	n	x	n	n
Cc1nc2cc(-c3ccc(Cl)cc3)nn2c(C)c1CCC(=O)NC(C)c1ccc2c(c1)OCCO2 (stereo unspecified)	n	71	n	n	n	n
COc1cccc(NC(=S)N(CCCN2CCCC2)Cc2cccn2Cc2ccc(Cl)cc2)c1	x	59	x	x	n	x
CCOC(=O)CSc1nnc(CCCCCN2C(=O)c3cccc4cccc(c34)C2=O)o1	n	n	n	x	11	n
Cc1ccc(O)c(C(=O)CC(=O)c2cccc(F)c2)c1	n	n	51	n	n	n
CCc1ccc(CN(C)C(=O)CCc2nnc(COc3ccccc3)o2)cc1	x	n	x	x	n	x
O=C(O)/C=C/C(=O)Nc1ccccc1C(=O)OCC(=O)c1ccc2c(c1)OCCO2	x	n	x	x	n	x
SMILES	Measles CPE	WT yeast gro inh	BB579 growth dn	hDAT+cocaine	RAM network inh	Yeast life ext
CC[C@H](C)C(C(=O)N1CCN(C(=O)OC(C)(C)C)CC1)n1cc(C(CC(C)C)NC(=O)OC(C)(C)C)nn1 (stereo partly specified)	x	n	x	n	n	x
N#CC1=C(N)N2C(=C(C#N)C1c1cccc(Br)c1)Nc1ccccc12 (stereo unspecified)	n	n	n	x	8.9	n
COc1ccc(-c2nc(NC(=O)c3ccc(OCC(=O)N4CCOCC4)c(OC)c3)sc2C)cc1	n	n	n	x	9.0	n
Oc1c(CN2CCN(c3ccccn3)CC2)cc(Cl)c2cccnc12	n	n	59	n	n	n
COc1cc(-c2nnc(-c3cc(OC)c(OC)c(OC)c3)o2)cc(OC)c1OC	n	n	n	n	n	x
Cc1ccc(C)c(/C=N/n2cc(-c3ccccc3)[nH]c2=S)c1	x	71	x	x	n	x
CCCCCCN1CC(C(=O)OCC)C(=O)C1=O (stereo unspecified)	n	n	n	x	n	50
NC(=O)C1CCN(C(=O)CSc2nc3ccccc3[nH]2)CC1	n	n	n	n	n	n
O=C(CN(c1ccc(F)cc1)S(=O)(=O)c1ccccc1)NCCSC1CCCCC1	n	n	n	x	n	n
Cc1ccc(C(=O)Nc2ccc3cn[nH]c3c2)cc1S(=O)(=O)N1CCCCC1	n	n	n	n	n	n
CCOc1ccccc1N(CC(=O)Nc1ccccc1C(=O)O)S(C)(=O)=O	n	n	n	n	n	n
CCOC(=O)N1CCN(C(=S)NC(=O)c2ccc(F)cc2)CC1	x	n	x	x	n	x
CCN(CC)CCCNc1oc(-c2ccc(OC)c(OC)c2)nc1C#N	45	n	n	n	n	n
C#CCNC(=O)C1=C[C@H](c2csc3ccccc23)C[C@H](OCc2ccc(CO)cc2)O1	x	n	x	n	8.5	x
CC1=C(/C=C/C(=O)O)C(C)(C)CCC1	n	n	n	n	n	28
Cc1nc(C#N)c(N/N=C/c2c(F)cccc2Cl)o1	n	n	n	x	n	n
COc1ccc(C(=O)c2c[nH]c(C(=O)N=CN(C)C)c2)cc1	x	n	x	x	n	x
COc1cc(C(=O)NNC(=S)NCc2ccco2)cc(OC)c1OC	x	n	x	x	n	x
O=[N+]([O-])c1ccc(N/N=C\c2cccn2-c2ccccc2)nc1	n	60.6	n	x	n	n
O=C(CNC(=S)N(Cc1ccccc1)Cc1cccs1)NCc1ccc(F)cc1	x	61	x	x	8.8	x
CCSc1n[nH]c(=S)s1	x	n	x	x	n	x
CC(C)N(Cc1nc(-c2ccccc2)no1)S(=O)(=O)c1ccccc1	n	n	n	n	n	n
Cc1ccc(NC(=O)c2cc(-c3ccccc3)nn2-c2ccccc2)cc1	n	66	n	x	n	n
CC(=O)CSc1ncnc2sc3c(c12)CCCC3	x	n	x	x	n	x
CCc1ccc(C(=O)COC(=O)c2cc([N+](=O)[O-])ccc2NCCO)cc1	n	n	n	x	10	n
c1ccc2nc3ccccc3nc2c1	n	n	60	n	n	n
C=CCN1C(=O)C2(NNc3ccccc3O2)c2ccccc21 (stereo unspecified)	n	n	n	n	n	n
O=C(Cn1ncc2c3ccccc3n(Cc3ccc(F)cc3)c2c1=O)N1CCN(c2ncccn2)CC1	n	n	n	2.8	n	n
COc1ccc(/C=C2\SC(=S)N(CC(=O)NCCO)C2=O)cc1	x	n	x	x	n	x
O=[N+]([O-])c1cccc(/C([O-])=C(/C(=S)Nc2ccccc2)[n+]2ccccc2)c1	n	n	n	x	n	n
